Source: PubChem BioAssay
MC4R antagonist: human MC4R antagonism in cAMP assay | P32245 | MC4R-expressing cells, MTII-stimulated cAMP, LANCE TR-FRET | inhibition, % at 6.5 µM | 0.48% of 360,000 active | AID 540295;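 active = inhibition above its plate's cutoff, the mean of tested wells on that plate plus 3 SD, cut at about 29% in these data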
Target sequence (P32245 whole entry, looked up): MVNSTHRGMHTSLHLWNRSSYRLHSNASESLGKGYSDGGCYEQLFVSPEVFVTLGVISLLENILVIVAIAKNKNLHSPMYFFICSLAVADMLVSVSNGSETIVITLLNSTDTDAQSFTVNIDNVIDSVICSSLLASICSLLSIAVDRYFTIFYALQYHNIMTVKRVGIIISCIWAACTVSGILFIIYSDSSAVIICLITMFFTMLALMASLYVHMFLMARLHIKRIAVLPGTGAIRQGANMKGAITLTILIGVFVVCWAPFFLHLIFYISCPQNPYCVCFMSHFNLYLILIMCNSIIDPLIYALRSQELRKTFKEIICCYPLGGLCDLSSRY
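Material – human MC4R-expressing U2OS cells · Repeats – no replicates · Detection – TR-FRET with Eu-cAMP and labeled anti-cAMP, 671 nm · Times – compound 30 min, challenge 1 h, detection 1 h · Compound – single nominal compound dose of 6.5 µM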
MOR-DOR ag-1: agonists of human mu-delta opioid receptor heterodimerization. P35372+P41143. cells, OPRM1-OPRD1 heterodimerization, luminescence. activation, % at 9.3 µM. 0.3% of 340,000 active. AID 504326
HTR5A ag ctr: activates human HTR5A in OPRM1-OPRD1 agonist counter-screen. HTR5A agonist assay, luminescence, cell-based. activation, % at 9.3 µM. 0.61% of 340,000 active. AID 504692; in the data active = activation mostly above about 9.5%, no sharp cut-off; inactive = mostly below about 7.6%
HTR5A inv ag: HTR5A inverse agonism, opioid heterodimer counter-screen; P47898; HTR5A cell line, luminescence; inhibition, % at 9.3 µM; 0.083% of 340,000 active; AID 504634; in the data active = inhibition mostly above about 23%, no sharp cut-off; inactive = mostly below about 18%
MOR-DOR inv ag: inverse agonists of human mu-delta opioid receptor heterodimerization. P35372+P41143. cell-based MOR-DOR heterodimer luminescence, inverse agonism. inhibition, % at 9.3 µM. 0.21% of 340,000 active. AID 504357; in the data active = inhibition above about 22%, passing the limit was not always enough
MC4R barr agon: human MC4R agonism via beta-arrestin; P32245; U2OS MC4R beta-arrestin complementation, luminescence; percent of melanotan II response, DMSO zero; activation, % at 8.9 µM; 0.98% of 360,000 active;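 active = activation above a per-plate cutoff, the mean activation of sample wells on that plate plus 3 SD, cut at about 8% in these data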
MOR-DOR ag-2: opioid heterodimer agonism, HTR5A counter-screen | 13% of 800 active | U2OS counter-screen cells, complementation luminescence, 3 h | activation, % at 9.3 µM | shares compounds with HTR5A ag ctr
HTR5A ag conf: HTR5A (human) agonism, confirmation | shares compounds with HTR5A ag ctr | HTR5A agonist cell assay, luminescence | activation, % at 9.3 µM | 17% of 800 active | AID 504915; in the data active = activation above about 17%
Large screens that a line does not name were inactive (follow-up assays come after a bar, where shown). Shown are actives, neighbours in structure and some others; about 2.4% of the full set was active somewhere. Rule as the data show it, unless noted: active = activation above about 18%; inactive = the rest.

Cc1cc(C)nc(SCC(=O)N/N=C\c2sccc2C)n1	HTR5A ag ctr 22 | MOR-DOR ag-2 inactive | HTR5A ag conf 22
COc1ccc(C(CNC(=O)c2ccc(-c3ccccc3)cc2)N(C)C)cc1OC (stereo not drawn)	none
COc1ccc(COC(=O)CCc2c[nH]c3ccccc23)cc1F	none
Cc1ccc2[nH]c(C)c(/C=N/Nc3nc4ccccc4s3)c2c1	HTR5A ag ctr 20.1 | MOR-DOR ag-2 inactive | HTR5A ag conf inactive
Cc1nc2ccccc2n1CC(=O)c1ccc(O)c(O)c1	HTR5A ag ctr 21.8 | MOR-DOR ag-2 inactive | HTR5A ag conf 20.5
CCOc1ccc(NC(=O)COC(=O)C23CC4CC(CC(C4)C2)C3)c([N+](=O)[O-])c1	none
COc1ccc(S(=O)(=O)NC(C(=O)OCC(=O)Nc2ccc(N3CCOCC3)cc2)C(C)C)cc1 (stereo not drawn)	HTR5A ag ctr 16 | MOR-DOR ag-2 inactive | HTR5A ag conf inactive
NCCCCc1ccc2ccc3cccc4ccc1c2c34	HTR5A ag ctr 16 | MOR-DOR ag-2 inactive | HTR5A ag conf inactive
CCOc1ccccc1NC(=O)c1ccc2c(c1)C(=O)N(CC1CCCO1)C2=O (stereo not drawn)	none
COc1ccc(NC(=O)N2CCN(C(=O)Nc3ccc(OC)cc3)CC2)cc1	none
COC(=O)c1ccn(CC(=O)NC2CCCCC2)n1	none
CCS(=O)(=O)N1Cc2ccccc2CC1C(=O)Nc1cccc(OC)c1 (stereo not drawn)	none
CCc1nc2oc3ccccc3c(=O)c2c(=O)n1-c1ccccc1	HTR5A ag ctr 14.4 | MOR-DOR ag-2 inactive | HTR5A ag conf inactive
Clc1ccc(OCCCN2CCCCC2)c(Br)c1	none
O=C(NCCc1c[nH]c2ccccc12)C(=O)NCC(c1ccco1)N1CCN(c2ccc(F)cc2)CC1 (stereo not drawn)	HTR5A ag ctr 47 | MOR-DOR ag-2 inactive | HTR5A ag conf 56
COc1ccc(/C=N/NC(=O)CNS(=O)(=O)c2ccccc2)cc1	HTR5A ag ctr 21 | MOR-DOR ag-2 inactive | HTR5A ag conf inactive
CC(C)c1c(C(=O)N/N=C/c2ccc(OCc3ccc(F)cc3)cc2)nnn1-c1nonc1N	HTR5A ag ctr 15 | MOR-DOR ag-2 inactive | HTR5A ag conf inactive
O=S(=O)(NN=C1CCCCC1)c1ccccc1	none
CC1=CC2(C)NC(=O)C(C)C12 (stereo not drawn)	none (no result: MOR-DOR ag-1, HTR5A ag ctr, HTR5A inv ag, MOR-DOR inv ag)
CC1Cc2ccccc2N1C(=O)COC(=O)c1n[nH]c(=O)c2ccccc12 (stereo not drawn)	HTR5A ag ctr 39.8 | MOR-DOR ag-2 inactive | HTR5A ag conf inactive
COc1ccccc1CNC(=S)Nc1ccc2nc(N3CCN(C)CC3)cc(C)c2c1	HTR5A ag ctr 69.5 | MOR-DOR ag-2 inactive | HTR5A ag conf 70.2
O=C(O)CNS(=O)(=O)c1ccc(F)cc1	none
c1ccc(-c2csc(Nc3ncccn3)n2)cc1	none
O=C(NCCc1c[nH]c2ccccc12)C(=O)NCC1OCCCN1S(=O)(=O)c1cc(F)ccc1F (stereo not drawn)	HTR5A ag ctr 36 | MOR-DOR ag-2 inactive | HTR5A ag conf inactive
CCCCNC(=O)CCn1c(=O)c2ccccc2n(Cc2ccc(Cl)cc2)c1=O	HTR5A ag ctr 17.8 | MOR-DOR ag-2 inactive | HTR5A ag conf inactive
O=C(N/N=C1\CCCc2ccccc21)c1ccccc1[N+](=O)[O-]	HTR5A ag ctr 15 | MOR-DOR ag-2 inactive | HTR5A ag conf inactive
CN(C(=O)c1cccc(NC(=O)Cc2ccc(NC(=O)C3CCCN(C(=O)CCc4ccccc4)C3)cc2)c1)C1CCC1 (stereo not drawn)	HTR5A ag ctr 20 | MOR-DOR ag-2 inactive | HTR5A ag conf inactive
CCCCCCOC(=O)C[N+](C)(C)CCOC1CC2CCC1(C)C2(C)C (stereo not drawn)	none
O[C@H]1C[C@H](c2ccc(Cl)cc2)N(CC2CCCCC2)C[C@@H]1n1cc(-c2ccc(F)cc2)nn1	none (no result: MOR-DOR ag-1, HTR5A ag ctr, HTR5A inv ag, MOR-DOR inv ag)
Cc1ccccc1NC(=O)C(=O)NCCc1c[nH]c2ccccc12	HTR5A ag ctr 35 | MOR-DOR ag-2 inactive | HTR5A ag conf 61
